A word on the IC50: it is the concentration that gives 50% inhibition.

SMILES strings stand for the structures. Where only a bound is given, the exact number is not on record here.

A short description of data set [1]: Inhibition of pro-inflammatory cytokine IL5 production in ovalbumin-stimulated BALB/c mouse TH2 cells at 5 nM after 48 hrs by sandwich-ELISA relative to control. Format: functional. On the set-up: scale not given: the % may be the effect or the level left. In a few lines:
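Splenocytes from female BALB/c mice (6-8 weeks) were used, taken after weekly subcutaneous immunisation for 4 weeks with 25 µg OVA on 1 mg alum in PBS. Cells were held at 1.3 × 10^6 cells/mL in RPMI-1640 and given compound in DMSO plus OVA for 48 h. Controls were DMSO ± OVA wells. Supernatant IL-5 was read by colorimetric sandwich ELISA.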

The nature of data set [2]: Inhibition of pro-inflammatory cytokine IL5 production in ovalbumin-stimulated BALB/c mouse TH2 cells after 48 hrs by sandwich-ELISA. Format: functional, cell-based. The settings on record: TH2, 48 h. In a few lines: (§1)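 Splenocytes from female Balb-C mice (6-8 weeks) immunized subcutaneously weekly for four weeks with 25 µg OVA adsorbed to 1 mg alum in PBS. Cells in RPMI-1640 at 1.3 × 10^6 cells/mL, given compound in DMSO plus OVA allergen; DMSO and DMSO+OVA replicate wells as controls. After 48 h incubation, supernatant cytokine measured by colorimetric sandwich ELISA.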
(In general: An ELISA detects its analyte on a solid surface through an enzyme-linked reagent.)

The nature of data set [3]: Inhibition of pro-inflammatory cytokine IL13 production in ovalbumin-stimulated BALB/c mouse TH2 cells after 48 hrs by sandwich-ELISA. Type of data set: functional, cell-based. The note with it: TH2, 48 h. An outline of the steps:
as §1

Data set [4] is described as follows: Cytotoxicity against BALB/c mouse TH2 cells after 48 hrs by Trypan blue assay. Format: cell-based. The settings on record: read-out: LD50. In a few lines: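 Splenocytes from OVA/alum-immunized female Balb-C mice (6-8 weeks) in RPMI-1640 at 1.3 × 10^6 cells/mL, exposed to compound in DMSO with OVA allergen for 48 h. Adherent cells stained with trypan blue and counted visually on a hemocytometer to assess viability.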

Data set [5] can be described thus: Inhibition of pro-inflammatory cytokine TNFalpha production in ovalbumin-stimulated BALB/c mouse APC at 10 nM after 48 hrs by sandwich-ELISA relative to control. Type of data set: functional. Also on record: scale not given: the % may be the effect or the level left. In a few lines: as §1
The nature of data set [6]: Therapeutic index, ratio of LD50 for BALB/c mouse TH2 cells to IC50 for pro-inflammatory cytokine production in BALB/c mouse TH2 cells. Format: cell-based. The note with it: read-out: TI. In a few lines:
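Splenocytes came from OVA/alum-immunised female BALB/c mice (25 µg OVA s.c. weekly for 4 weeks) and were held at 1.3 × 10^6 cells/mL in RPMI-1640. They were exposed to compound in DMSO with OVA for 48 h, with DMSO ± OVA control wells. Cytokines in the supernatant were measured by sandwich ELISA. Viability of adherent cells was scored by trypan blue hemocytometer counting.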

Data set [7] can be described thus: Inhibition of pro-inflammatory cytokine IL1 production in ovalbumin-stimulated BALB/c mouse APC at 10 nM after 48 hrs by sandwich-ELISA relative to control. Format: functional. On the set-up: scale not given: the % may be the effect or the level left. In a few lines:
as §1

`C[C@@H]1C[C@H]2[C@@H]3CCC4=CC(=O)C=C[C@]4(C)[C@@]3(F)[C@@H](O)C[C@]2(C)[C@@]1(O)C(=O)CO` [DEXAMETHASONE] registered an Activity in data set [1] above 80%. In addition, the IC50 in data set [2] and in data set [3] was 0.005 µM in each case. Further, the CC50 at 48 h in data set [4] was above 7.1 µM.

On to `CC(=O)O[C@H]1[C@H](C)OC(=O)[C@@H](NC(=O)c2cccc(NC=O)c2O)[C@@H](C)OC(=O)[C@@H]1Cc1ccccc1` [SPLENOCIN A], for which, in data set [2], the IC50 was 0.0031 µM. Also, the CC50 at 48 h in data set [4] was above 1.8 µM.

For the molecule `CC(C)C(=O)O[C@H]1[C@H](C)OC(=O)[C@@H](NC(=O)c2cccc(NC=O)c2O)[C@@H](C)OC(=O)[C@@H]1Cc1ccccc1` [SPLENOCIN B], the figures for the Activity in data set [1], in data set [5] and in data set [7] were above 80%, 75% and 85%, respectively. The figures for the IC50 in data set [2] and in data set [3] were 0.0018 µM and 0.0016 µM, respectively. In data set [4], the CC50 at 48 h was above 1.7 µM. For the same molecule, in data set [6], the selectivity ratio is above 500.

For the molecule `CCC(C)C(=O)O[C@H]1[C@H](C)OC(=O)[C@@H](NC(=O)c2cccc(NC=O)c2O)[C@@H](C)OC(=O)[C@@H]1Cc1ccccc1` (some centres undefined) [SPLENOCIN C], the figures for the IC50 in data set [2] and in data set [3] were 0.0067 µM and 0.0073 µM, respectively. In addition, the CC50 at 48 h in data set [4] is above 0.56 µM.

With `CC[C@H]1C(=O)O[C@H](C)[C@H](NC(=O)c2cccc(NC=O)c2O)C(=O)O[C@@H](C)[C@@H]1OC(=O)c1ccccc1` [SPLENOCIN D], the half-inhibitory concentration (IC50) in data set [2] is 0.0479 µM; in data set [3], 0.0437 µM. Also, in data set [4], the CC50 at 48 h is above 0.55 µM.

For `CCCC[C@H]1C(=O)O[C@H](C)[C@H](NC(=O)c2cccc(NC=O)c2O)C(=O)O[C@@H](C)[C@@H]1OC(=O)c1ccccc1` [SPLENOCIN E], the IC50 in data set [2] amounted to 0.0166 µM; in data set [3] it was 0.0159 µM. The CC50 at 48 h in data set [4] is above 0.57 µM.

As for `CCCCC[C@H]1C(=O)O[C@H](C)[C@H](NC(=O)c2cccc(NC=O)c2O)C(=O)O[C@@H](C)[C@@H]1OC(=O)c1ccccc1` [SPLENOCIN F], the results for the IC50 in data set [2] and in data set [3] were 0.0094 µM and 0.0068 µM, respectively. Further, the CC50 at 48 h in data set [4] was above 0.56 µM.

Regarding `CCCCCC[C@H]1C(=O)O[C@H](C)[C@H](NC(=O)c2cccc(NC=O)c2O)C(=O)O[C@@H](C)[C@@H]1OC(=O)c1ccccc1` [SPLENOCIN G], the results for the IC50 in data set [2] and in data set [3] were 0.005 µM and 0.0052 µM, respectively. Moreover, the Activity in data set [5] stood at 75%; in data set [7], 85%. Also, in data set [4], the CC50 at 48 h was above 0.55 µM.

As for `CCCCC(C)C[C@H]1C(=O)O[C@H](C)[C@H](NC(=O)c2cccc(NC=O)c2O)C(=O)O[C@@H](C)[C@@H]1OC(=O)c1ccccc1` (some centres undefined) [SPLENOCIN H], the IC50 worked out at 0.0043 µM in data set [2] and 0.0051 µM in data set [3]. Also, the CC50 at 48 h in data set [4] was above 1.6 µM.

Take `C[C@@H]1OC(=O)[C@@H](NC(=O)c2cccc(NC=O)c2O)[C@@H](C)OC(=O)[C@H](Cc2ccccc2)[C@H]1OC(=O)c1ccccc1` [SPLENOCIN I]: the IC50 in data set [2] amounted to 0.0158 µM; in data set [3] it was 0.0152 µM. In addition, in data set [4], the CC50 at 48 h is above 0.54 µM.

Consider `C[C@@H]1OC(=O)[C@@H](NC(=O)c2cccc(NC=O)c2O)[C@@H](C)OC(=O)[C@H](Cc2ccccc2)[C@H]1O` [SPLENOCIN J], for which the IC50 in data set [2] was found to be 1.02 µM; in data set [3] it was 0.826 µM. Moreover, the CC50 at 48 h in data set [4] was above 6 µM.

Values taken from ChEMBL document CHEMBL1153431, “Potent inhibitors of pro-inflammatory cytokine production produced by a marine-derived bacterium” (J Med Chem, 2009).
